ChEMBL document CHEMBL4219124, “Alleviating CYP and hERG liabilities by structure optimization of dihydrofuran-fused tricyclic benzo[d]imidazole series - Potent, selective and orally efficacious microsomal prostaglandin E synthase-1 (mPGES-1) inhibitors: Part-2” (Bioorg Med Chem Lett, 2018)

Key:
[1] = target: CYP2D6 (Homo sapiens, UniProt P10635); test: Inhibition of CYP2D6 in human liver microsomes at 10 uM after 20 mins in presence of NADPH by LC-MS/MS analysis; type: ADME; conditions: liver microsomes
Method in brief: (§1)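 Percent inhibition of each CYP isoform by test compound at 10 µM, compared with a no-inhibitor control. Run in triplicate.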

[2] = Protein binding in guinea pig plasma at 10 uM after 5 hrs by equilibrium dialysis based LC-MS/MS analysis; type: ADME, cell-free, Cavia porcellus; conditions: read-out: PPB (converted)
Method in brief: (§2)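 Equilibrium dialysis at 10 μM compound; result expressed as percent bound.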

[3] = Metabolic stability in guinea pig liver microsomes assessed as parent compound remaining at 1 uM after 60 mins in presence of NADPH by LC-MS/MS analysis; type: ADME, Cavia porcellus, microsome; conditions: read-out: Stability
Method in brief: (§3)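 Compound incubated 60 min at 37 °C with human, rat or guinea pig liver microsomes; percent parent remaining, triplicates.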

[4] = target: CYP3A4 (Homo sapiens, UniProt P08684); test: Inhibition of CYP3A4 in human liver microsomes at 10 uM after 20 mins in presence of NADPH by LC-MS/MS analysis; type: ADME; method in brief: as §1
[5] = Inhibition of mPGES1 in guinea pig whole blood assessed as reduction in LPS-induced PGE2 production measured after 20 to 24 hrs; conditions: Cavia porcellus
Method in brief: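 Guinea pig whole blood stimulated with LPS. […] At least two experiments, each in duplicate.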

[6] = target: CYP2C9 (Homo sapiens, UniProt P11712); test: Inhibition of CYP2C9 in human liver microsomes at 10 uM after 20 mins in presence of NADPH by LC-MS/MS analysis; type: ADME; method in brief: as §1
[7] = target: T1, Prostaglandin E synthase 3 (Homo sapiens) (UniProt Q15185); test: Inhibition of cPGES in human U937 cells assessed as decrease in PGE2 production at 10 uM using arachidonic acid as substrate relative to control; type: cell-based
T1 sequence (whole entry): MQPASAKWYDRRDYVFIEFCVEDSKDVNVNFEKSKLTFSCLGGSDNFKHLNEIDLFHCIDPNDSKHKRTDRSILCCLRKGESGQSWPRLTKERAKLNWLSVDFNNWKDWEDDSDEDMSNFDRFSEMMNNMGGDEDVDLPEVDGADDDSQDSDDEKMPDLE
Method in brief: (§4)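 Selectivity panel against other prostanoid-pathway enzymes. % inhibition values are means of at least two experiments, each in duplicate.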

[8] = tested on: CHO; test: Inhibition of rat mPGES1 expressed in CHO cells assessed as reduction in PGE2 production at 10 uM using PGH2 as substrate incubated for 10 mins followed by substrate addition measured for 1 min relative to control; type: cell-based
Method in brief: (§5)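 Rodent enzyme protocol run as for the human and guinea pig mPGES-1 enzyme assays; single-concentration percent inhibition.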

[9] = target: T2, Prostaglandin E synthase (Homo sapiens, UniProt O14684); test: Inhibition of recombinant human mPGES1 expressed in CHO cells assessed as reduction in PGE2 production using PGH2 as substrate incubated for 10 mins followed by substrate addition measured for 1 min; type: cell-based
T2 sequence (O14684 whole entry): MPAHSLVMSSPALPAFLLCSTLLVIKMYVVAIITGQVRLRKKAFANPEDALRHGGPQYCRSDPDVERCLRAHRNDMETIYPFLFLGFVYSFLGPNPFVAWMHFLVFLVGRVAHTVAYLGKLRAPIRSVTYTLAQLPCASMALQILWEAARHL

[10] = Inhibition of human U937 cells-derived COX1 assessed as decrease in PGE2 production at 10 uM using arachidonic acid as substrate preincubated for 15 mins prior to substrate addition for 5 mins relative to control; conditions: COX1 derived from U937 cells, probe arachidonic acid; method in brief: as §4
[11] = target: Hematopoietic prostaglandin D synthase (Homo sapiens) (UniProt O60760); test: Inhibition of PGDS (unknown origin) at 10 uM relative to control; method in brief: as §4
[12] = target: Prostaglandin E synthase 2 (Homo sapiens) (UniProt Q9H7Z7); test: Inhibition of mPGES2 in A23187-stimulated human THP1 cells assessed as decrease in PGE2 production at 10 uM using arachidonic acid as substrate relative to control; method in brief: as §4
[13] = target: T3, CYP1A2 (Homo sapiens, UniProt P05177); test: Inhibition of CYP1A2 in human liver microsomes at 10 uM after 20 mins in presence of NADPH by LC-MS/MS analysis; type: ADME; method in brief: as §1
T3 sequence (P05177 whole entry): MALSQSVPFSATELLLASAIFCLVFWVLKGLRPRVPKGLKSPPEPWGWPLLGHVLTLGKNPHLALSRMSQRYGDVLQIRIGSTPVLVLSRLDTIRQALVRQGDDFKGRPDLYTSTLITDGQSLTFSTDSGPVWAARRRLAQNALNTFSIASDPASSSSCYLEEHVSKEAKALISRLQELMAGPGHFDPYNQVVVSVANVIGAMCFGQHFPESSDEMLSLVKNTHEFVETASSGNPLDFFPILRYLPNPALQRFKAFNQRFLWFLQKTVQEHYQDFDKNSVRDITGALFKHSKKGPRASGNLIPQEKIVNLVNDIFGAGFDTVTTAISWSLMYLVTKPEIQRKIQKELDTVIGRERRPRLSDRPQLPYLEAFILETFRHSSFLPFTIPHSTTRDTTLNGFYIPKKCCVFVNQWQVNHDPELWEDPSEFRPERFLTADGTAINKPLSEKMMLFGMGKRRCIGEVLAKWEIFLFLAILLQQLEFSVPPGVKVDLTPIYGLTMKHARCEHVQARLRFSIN

[14] = Protein binding in human plasma at 10 uM after 5 hrs by equilibrium dialysis based LC-MS/MS analysis; type: ADME, cell-free; conditions: read-out: PPB (converted); method in brief: as §2
[15] = target: hERG (KCNH2) (Homo sapiens, UniProt Q12809); test: Inhibition of human ERG at 10 uM by patch clamp assay relative to control
Method in brief: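 hERG current measured by patch clamp with test compound at 10 µM; result given as % inhibition.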

[16] = target: T4, Prostaglandin E synthase (Mus musculus) (UniProt Q9JM51); test: Inhibition of mouse mPGES1 expressed in CHO cells assessed as reduction in PGE2 production at 10 uM using PGH2 as substrate incubated for 10 mins followed by substrate addition measured for 1 min relative to control; method in brief: as §5
T4 sequence (whole entry): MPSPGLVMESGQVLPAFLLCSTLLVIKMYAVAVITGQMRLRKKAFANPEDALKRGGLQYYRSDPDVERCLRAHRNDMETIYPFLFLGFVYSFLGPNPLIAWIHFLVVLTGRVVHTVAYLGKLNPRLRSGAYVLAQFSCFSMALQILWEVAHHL

[17] = target: CYP2C19 (Homo sapiens, UniProt P33261); test: Inhibition of CYP2C19 in human liver microsomes at 10 uM after 40 mins in presence of NADPH by LC-MS/MS analysis; type: ADME; method in brief: as §1
[18] = target: T2, Prostaglandin E synthase; test: Inhibition of mPGES1 in human whole blood assessed as reduction in LPS-induced PGE2 production measured after 20 to 24 hrs
[19] = Metabolic stability in human liver microsomes assessed as parent compound remaining at 1 uM after 60 mins in presence of NADPH by LC-MS/MS analysis; type: ADME, microsome; conditions: read-out: Stability; method in brief: as §3

Chain of CYP2C9 (P11712 whole entry): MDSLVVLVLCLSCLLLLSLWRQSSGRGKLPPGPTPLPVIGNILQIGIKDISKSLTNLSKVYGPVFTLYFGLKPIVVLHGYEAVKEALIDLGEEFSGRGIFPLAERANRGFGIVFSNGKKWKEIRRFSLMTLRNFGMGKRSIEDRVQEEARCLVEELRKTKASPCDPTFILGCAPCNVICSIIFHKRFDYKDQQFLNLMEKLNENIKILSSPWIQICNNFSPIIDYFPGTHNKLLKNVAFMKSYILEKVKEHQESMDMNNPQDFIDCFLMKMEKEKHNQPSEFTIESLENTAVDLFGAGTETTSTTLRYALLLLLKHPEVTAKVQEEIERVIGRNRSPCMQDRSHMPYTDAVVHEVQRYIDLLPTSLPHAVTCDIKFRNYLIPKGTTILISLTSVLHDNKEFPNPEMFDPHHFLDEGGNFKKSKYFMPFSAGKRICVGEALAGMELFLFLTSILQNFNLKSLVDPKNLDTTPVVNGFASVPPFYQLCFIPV
Chain of CYP2D6 (P10635 whole entry, canonical isoform): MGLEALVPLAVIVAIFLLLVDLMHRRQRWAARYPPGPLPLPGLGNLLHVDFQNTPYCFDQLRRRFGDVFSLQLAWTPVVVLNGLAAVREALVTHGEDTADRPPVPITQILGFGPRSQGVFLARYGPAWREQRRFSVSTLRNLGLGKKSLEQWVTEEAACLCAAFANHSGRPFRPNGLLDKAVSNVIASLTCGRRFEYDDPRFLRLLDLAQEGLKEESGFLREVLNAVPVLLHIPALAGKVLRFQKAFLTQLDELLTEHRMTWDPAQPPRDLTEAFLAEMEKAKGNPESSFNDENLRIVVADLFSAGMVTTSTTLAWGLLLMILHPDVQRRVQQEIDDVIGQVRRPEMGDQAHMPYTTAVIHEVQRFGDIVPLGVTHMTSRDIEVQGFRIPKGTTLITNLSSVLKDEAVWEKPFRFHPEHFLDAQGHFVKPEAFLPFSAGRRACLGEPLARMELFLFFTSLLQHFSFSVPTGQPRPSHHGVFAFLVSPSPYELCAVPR
Chain of Prostaglandin E synthase 2 (Homo sapiens) (Q9H7Z7 whole entry): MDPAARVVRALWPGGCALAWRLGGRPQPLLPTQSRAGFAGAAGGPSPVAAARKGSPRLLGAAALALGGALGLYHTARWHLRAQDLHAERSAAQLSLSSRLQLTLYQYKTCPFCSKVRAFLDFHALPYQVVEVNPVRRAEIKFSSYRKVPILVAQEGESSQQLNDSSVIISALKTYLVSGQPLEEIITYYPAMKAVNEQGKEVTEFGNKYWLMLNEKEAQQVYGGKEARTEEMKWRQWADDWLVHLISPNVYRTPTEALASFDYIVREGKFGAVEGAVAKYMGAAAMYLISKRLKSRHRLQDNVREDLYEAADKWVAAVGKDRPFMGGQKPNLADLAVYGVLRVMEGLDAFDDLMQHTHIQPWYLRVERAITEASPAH
Chain of CYP3A4 (P08684 whole entry): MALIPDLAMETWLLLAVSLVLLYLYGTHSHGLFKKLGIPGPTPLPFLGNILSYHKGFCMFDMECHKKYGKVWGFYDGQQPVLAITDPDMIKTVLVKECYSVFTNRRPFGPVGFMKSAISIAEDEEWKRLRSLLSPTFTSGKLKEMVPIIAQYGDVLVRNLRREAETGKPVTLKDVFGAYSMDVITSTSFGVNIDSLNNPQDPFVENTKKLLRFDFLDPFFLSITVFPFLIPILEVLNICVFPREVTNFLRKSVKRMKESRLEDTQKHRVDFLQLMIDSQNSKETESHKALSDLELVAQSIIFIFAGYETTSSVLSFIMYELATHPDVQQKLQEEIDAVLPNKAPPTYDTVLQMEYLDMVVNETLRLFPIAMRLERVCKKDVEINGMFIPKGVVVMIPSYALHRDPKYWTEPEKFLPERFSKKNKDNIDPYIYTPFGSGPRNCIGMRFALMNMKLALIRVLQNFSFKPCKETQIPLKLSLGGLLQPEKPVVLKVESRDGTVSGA
Chain of CYP2C19 (P33261 whole entry): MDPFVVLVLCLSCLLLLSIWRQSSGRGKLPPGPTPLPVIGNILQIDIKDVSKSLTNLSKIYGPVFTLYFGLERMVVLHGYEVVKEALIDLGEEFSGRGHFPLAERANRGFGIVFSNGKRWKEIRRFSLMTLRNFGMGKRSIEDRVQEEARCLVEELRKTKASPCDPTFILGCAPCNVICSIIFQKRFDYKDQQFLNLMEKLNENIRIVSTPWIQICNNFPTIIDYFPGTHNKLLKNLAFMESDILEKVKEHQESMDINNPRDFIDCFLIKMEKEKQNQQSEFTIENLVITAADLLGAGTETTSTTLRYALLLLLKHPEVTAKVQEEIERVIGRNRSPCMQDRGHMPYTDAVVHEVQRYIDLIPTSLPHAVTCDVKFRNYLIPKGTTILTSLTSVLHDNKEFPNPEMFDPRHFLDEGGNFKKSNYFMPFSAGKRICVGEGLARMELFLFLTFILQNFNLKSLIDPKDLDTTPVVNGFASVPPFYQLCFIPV
Chain of hERG (KCNH2) (Q12809 whole entry): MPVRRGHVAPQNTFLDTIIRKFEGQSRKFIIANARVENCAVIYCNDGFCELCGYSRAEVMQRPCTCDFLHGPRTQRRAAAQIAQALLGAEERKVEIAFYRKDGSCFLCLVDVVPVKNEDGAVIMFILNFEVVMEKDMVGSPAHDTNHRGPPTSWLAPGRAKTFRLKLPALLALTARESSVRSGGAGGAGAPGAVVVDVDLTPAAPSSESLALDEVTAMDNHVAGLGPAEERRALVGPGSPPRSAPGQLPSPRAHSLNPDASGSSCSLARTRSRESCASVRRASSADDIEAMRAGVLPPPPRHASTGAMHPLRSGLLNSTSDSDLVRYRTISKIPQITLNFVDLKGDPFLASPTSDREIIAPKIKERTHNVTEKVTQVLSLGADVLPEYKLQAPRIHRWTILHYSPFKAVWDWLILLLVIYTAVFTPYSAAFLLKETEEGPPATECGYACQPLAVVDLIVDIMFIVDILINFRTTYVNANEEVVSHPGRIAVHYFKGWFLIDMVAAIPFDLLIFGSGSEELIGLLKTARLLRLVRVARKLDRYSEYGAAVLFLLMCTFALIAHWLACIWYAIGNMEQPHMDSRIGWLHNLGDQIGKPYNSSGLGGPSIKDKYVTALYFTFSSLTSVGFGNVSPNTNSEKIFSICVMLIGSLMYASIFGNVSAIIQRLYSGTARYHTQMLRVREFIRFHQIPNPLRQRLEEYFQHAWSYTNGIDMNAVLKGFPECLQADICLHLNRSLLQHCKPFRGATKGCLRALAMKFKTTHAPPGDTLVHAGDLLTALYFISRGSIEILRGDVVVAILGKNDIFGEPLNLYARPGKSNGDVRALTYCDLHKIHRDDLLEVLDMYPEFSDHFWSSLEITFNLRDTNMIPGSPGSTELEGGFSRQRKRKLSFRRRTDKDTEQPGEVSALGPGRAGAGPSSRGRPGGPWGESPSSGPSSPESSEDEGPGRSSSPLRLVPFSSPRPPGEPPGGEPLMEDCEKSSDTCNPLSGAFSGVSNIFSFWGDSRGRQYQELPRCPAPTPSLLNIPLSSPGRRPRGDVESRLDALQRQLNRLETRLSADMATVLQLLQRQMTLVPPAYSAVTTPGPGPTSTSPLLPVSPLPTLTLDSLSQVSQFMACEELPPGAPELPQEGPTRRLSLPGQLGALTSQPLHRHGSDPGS
Chain of Hematopoietic prostaglandin D synthase (Homo sapiens) (O60760 whole entry): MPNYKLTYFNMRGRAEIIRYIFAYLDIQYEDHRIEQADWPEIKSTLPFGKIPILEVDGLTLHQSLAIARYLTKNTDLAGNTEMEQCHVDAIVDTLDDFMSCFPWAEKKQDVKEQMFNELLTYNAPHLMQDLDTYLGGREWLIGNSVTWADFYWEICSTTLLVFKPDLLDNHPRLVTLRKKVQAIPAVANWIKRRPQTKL

Row | SMILES | inhibition at 20 min, 10 µM [1] [%] | fraction unbound at 5 h, 10 µM [2] | remaining at 1 h, 1 µM [3] [%] | inhibition at 20 min, 10 µM [4] [%] | IC50 [5] [nM] | inhibition at 20 min, 10 µM [6] [%] | inhibition [7] [%] | inhibition [8] [%] | IC50 [9] [nM] | inhibition at 5 min, 10 µM [10] [%] | inhibition [11] [%] | inhibition [12] [%] | inhibition at 20 min, 10 µM [13] [%] | fraction unbound at 5 h, 10 µM [14] | inhibition at 10 µM [15] [%] | inhibition [16] [%] | inhibition at 40 min, 10 µM [17] [%] | IC50 [18] [nM] | remaining at 1 h, 1 µM [19] [%]
1 | CC1(C)Cc2c(c(C(=O)Nc3cc(C(F)(F)F)ccc3F)cc3nc(Nc4c(F)cccc4Cl)[nH]c23)O1 | 12 | 0.0035 | 79 | 2 | 204 | 35 | 4.2 | 11.7 | 3 | 14.7 | 5.8 | 13.5 | 22 | 0.0004 | 5.8 | 14.4 | 33 | 256 | 89
2 | CC1(C)Cc2c(c(C(=O)Nc3ccc(F)c(C(F)(F)F)c3)cc3nc(Nc4c(F)cccc4Cl)[nH]c23)O1 | 19 | 0.0136 | 100 | 46 | 465 | 48 | 0 | 10.5 | 5 | 8.27 | 0 | 11.6 | -6 | 0.0054 | 3.8 | 22.1 | 55 | 208 | 100
3 | Cc1cccc(Cl)c1Nc1nc2cc(C(=O)Nc3cc(C(F)F)ccc3F)c3c(c2[nH]1)CC(C)(C)O3 | 14 | 0.0158 | 60 | 16 | 222 | 28 | 11 | 0.7 | 10 | 38.2 | 27.6 | 3.8 | 28 | 0.0008 | 11.8 | 2.5 | 14 | 162 | 83
4 | CC1(C)Cc2c(c(C(=O)Nc3ccc(C(F)(F)F)cn3)cc3nc(Nc4c(Cl)cccc4Cl)[nH]c23)O1 | 9 | 0.0016 | 71 | 40 | 259 | 56 | 0 | 7.1 | 8.4 | 7.8 | 15.1 | 7.8 | 4 | 0.0004 | 5.4 | 10.9 | 15 | 261 | 91
5 | Cc1cccc(Cl)c1Nc1nc2cc(C(=O)Nc3cc(C(F)(F)F)ccc3F)c3c(c2[nH]1)CC(C)(C)O3 | -2 | 0.0004 | 46 | -4 | 340 | 15 | 21.1 | 0 | 3.3 | 14.6 | 19.5 | 23.5 | 24 | 0.0003 | 12.3 | 8.2 | 16 | 222 | 100
6 | Cn1c(Nc2c(F)cccc2Cl)nc2cc(C(=O)Nc3cccc(C(F)(F)F)c3)c3c(c21)CC(C)(C)O3 | 29 | 0.0028 | 51 | 8 | 188 | 19 | 24 | 3.4 | 5.7 | 19.7 | 16.5 | 7.9 | 5 | 0.0029 | 26.5 | 5.2 | 36 | 405 | 98
